A short description of data set [1]: Compound was evaluated for first order half-life in brain homogenate. It counts as ADME, tissue-based. In outline: (§1)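 Male Sprague-Dawley rats were PBS-perfused and their organs homogenized in PBS: brain 2% w/v, liver 1.0% w/v. Compound loss followed by the fall in 360 nm absorbance. Pseudo-first-order rate constant taken from log(A360) versus time. Triplicate runs; half-life given as mean ± SEM.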

The nature of data set [2]: Compound was evaluated for first order half-life in liver homogenate. It counts as ADME, tissue-based. Summed up: as §1
A short description of data set [3]: Compound was evaluated for oxidation rate constant in brain homogenate. It counts as ADME, tissue-based. In outline: as §1
Data set [4] in a line: Compound was evaluated for oxidation rate constant in liver homogenate. It counts as ADME, tissue-based. Particulars: tissue homogenate. Summed up:
as §1

For data set [5], the species on record is Rattus norvegicus. Put plainly: Compound is tested in male rats for its effect on the pituitary weight. It counts as functional. On the set-up: concentration or dose not given beside the values. Summed up:
(§2)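 Adult male Sprague-Dawley rats (175–200 g) received a single iv tail-vein dose of 0.025 mmol/kg (equal to 5 mg/kg E2-CDS) or DMSO vehicle (0.5 mL/kg). Weighed daily for 14 days. Euthanized at day 14; organ excised and weighed. Expressed as mg per 100 g body weight, mean ± SEM, n=6.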

For data set [6], the species on record is Rattus norvegicus. The data set can be described thus: Compound is tested in male rats for its effect on the prostate weight. In kind it is functional, Prostate gland. Set-up: concentration or dose not given beside the values. In outline: as §2
The species entered for data set [7] is Rattus norvegicus. The data set can be described thus: Compound was tested in male rats for its effect on the seminal vesicle weight. It counts as functional. Set-up: concentration or dose not given beside the values. Summed up: as §2
Data set [8] has as its system Rattus norvegicus. Put plainly: Compound is evaluated for effect on serum estradiol, 14 days subsequent to a single intravenous dose determined by means of a radioimmunoassay. In kind it is functional, organism-based. Summed up:
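Adult male Sprague-Dawley rats (175–200 g), conscious and restrained, given a single tail-vein iv injection of 0.025 mmol/kg (equal to 5 mg/kg E2-CDS) or DMSO vehicle (0.5 mL/kg). Serum taken at day 14. Estradiol measured in duplicate by Coat-a-Count RIA. Antibody cross-reactivity with E2-Q+ <0.1%; detection limit 10 pg/mL. Mean ± SEM.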

A word on the half-life: it is the time in which the quantity being followed falls by half. With `CCCN1C=CCC(C(=O)O[C@H]2CC[C@H]3[C@@H]4CCc5cc(O)ccc5[C@H]4CC[C@]23C)=C1`, the half-life in data set [1] worked out at 1.57 h; in data set [2] it was 0.867 h. Further, the k in data set [3] is 0.00736 min⁻¹; in data set [4], 0.0153 min⁻¹. Besides, the values for the Activity in data set [5], in data set [6] and in data set [7] were 5.32%, 46.4% and 85.97%, respectively. This compound also returned a Concentration in data set [8] of 42.9 pg/mL.
Regarding `C[C@]12CC[C@@H]3c4ccc(O)cc4CC[C@H]3[C@@H]1CC[C@@H]2OC(=O)C1=CN(CC2CC2)C=CC1`, the half-life in data set [1] came out at 1.9 h; in data set [2] it was 0.633 h. The k amounted to 0.00611 min⁻¹ in data set [3] and 0.0183 min⁻¹ in data set [4]. The figures for the Activity in data set [5], in data set [6] and in data set [7] were 4.4%, 54.31% and 97.29%, respectively. In data set [8], the Concentration was 40.4 pg/mL.
For the compound `C[C@]12CC[C@@H]3c4ccc(O)cc4CC[C@H]3[C@@H]1CC[C@@H]2OC(=O)C1=CN(Cc2ccccc2)C=CC1`, the half-life in data set [1] was 4.8 h; in data set [2] it was 1.32 h. For the same compound, the k in data set [3] is 0.00238 min⁻¹; in data set [4], 0.00892 min⁻¹. The Activity was 4.86% in data set [5], 67.38% in data set [6] and 97.43% in data set [7]. The same compound came in with a Concentration in data set [8] of 42 pg/mL.
Consider `CN1C=CCC(C(=O)O[C@H]2CC[C@H]3[C@@H]4CCc5cc(O)ccc5[C@H]4CC[C@]23C)=C1`, for which the half-life in data set [1] is 2.02 h; in data set [2], 0.533 h. The k in data set [3] came to 0.00577 min⁻¹; in data set [4] it was 0.0815 min⁻¹. Also, the Activity in data set [5] was 6.46%; in data set [6] it was 35.75%; in data set [7], 68.15%. The Concentration in data set [8] worked out at 53 pg/mL.
For `CCCCCCN1C=CCC(C(=O)O[C@H]2CC[C@H]3[C@@H]4CCc5cc(O)ccc5[C@H]4CC[C@]23C)=C1`, the values for the half-life in data set [1] and in data set [2] were 4.32 h and 0.933 h, respectively. Besides, the k in data set [3] is 0.00268 min⁻¹; in data set [4] it was 0.0123 min⁻¹. Moreover, the results for the Activity in data set [5], in data set [6] and in data set [7] were 5.28%, 66.26% and 95.66%, respectively. In data set [8], this compound registered a Concentration of 37.4 pg/mL.
With `C[C@]12CC[C@@H]3c4ccc(O)cc4CC[C@H]3[C@@H]1CC[C@@H]2O` [ESTRADIOL], the Activity came out at 3.88% in data set [5], 62.26% in data set [6] and 107.36% in data set [7]. The same compound had a Concentration in data set [8] of 22.2 pg/mL.
For the compound `CCN1C=CCC(C(=O)O[C@H]2CC[C@H]3[C@@H]4CCc5cc(O)ccc5[C@H]4CC[C@]23C)=C1`, the half-life in data set [1] turned out to be 3.3 h; in data set [2], 0.367 h. The k in data set [3] was 0.00353 min⁻¹; in data set [4], 0.0323 min⁻¹. For the same compound, the Activity in data set [5] is 6.17%; in data set [6], 32.06%; in data set [7], 70.75%. Also, in data set [8], the Concentration turned out to be 37.7 pg/mL.
`CC(C)N1C=CCC(C(=O)O[C@H]2CC[C@H]3[C@@H]4CCc5cc(O)ccc5[C@H]4CC[C@]23C)=C1`: the results for the half-life in data set [1] and in data set [2] were 2 h and 0.433 h, respectively. Moreover, the k was determined as 0.0058 min⁻¹ in data set [3] and 0.0263 min⁻¹ in data set [4]. For the same compound, the Activity in data set [5] is listed as 4.86%; in data set [6] it was 68.64%; in data set [7], 104.62%. Also, the Concentration in data set [8] was 43.6 pg/mL.
Regarding `C[C@]12CC[C@@H]3c4ccc(O)cc4CC[C@H]3[C@@H]1CC[C@@H]2OC(=O)C1=CN(CCCO)C=CC1`, the half-life in data set [1] stood at 2.05 h; in data set [2] it was 0.483 h. Further, the k in data set [3] was 0.00567 min⁻¹; in data set [4] it was 0.0242 min⁻¹. For the same compound, the results for the Activity in data set [5], in data set [6] and in data set [7] were 4.6%, 75.22% and 106.49%, respectively. In data set [8], the Concentration is 44.3 pg/mL.
